Test [1] can be described thus: Antiproliferative activity against human 184A1 cells assessed as inhibition of cell proliferation incubated for 3 days by CellTiter-Glo Luminescent Cell Viability Assay. Particulars: 184A1, 72 h. The class given is functional, cell-based. In short, it runs like this:
(§1)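 Cancer cell lines seeded in 384-well plates on day 1; compound added on day 2 and left for 3 days. On day 5 all medium was aspirated, and viable cells were quantified by CellTiter-Glo luminescence, which measures cellular ATP. Dose-dependent effects on proliferation were determined.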
(In general: Cellular ATP, detected with luciferase, serves as a proxy for viable cell number.)

For another test, the system named is MDA-MB-157. Put plainly: Antiproliferative activity against human MDA-MB-157 cells assessed as inhibition of cell proliferation incubated for 3 days by CellTiter-Glo Luminescent Cell Viability Assay. Particulars: MDA-MB-157, 72 h. The class given is functional, cell-based. In short, it runs like this:
as §1

For test [2], the system named is HCT-116. Put plainly: Antitumor activity against human HCT-116 cells xenografted in nude mouse assessed as reduction in BAD phosphorylation at S112 residue at 15 to 150 mg/kg/day administered via pump for 18 hrs by Reverse-Phase protein array analysis. The class given is functional, organism-based. Particulars: dose 15-150 mg/kg/day.
In another test the test system is MCF10. Put plainly: Antiproliferative activity against human MCF10 cells assessed as inhibition of cell proliferation incubated for 3 days by CellTiter-Glo Luminescent Cell Viability Assay. The class given is functional, cell-based. The note with it: MCF10, 72 h. The essentials:
as §1

In the next test the test system is A549. Briefly: cells. Particulars: Homo sapiens, A549, 144 h.
Another test concerns MDA-MB-231. Briefly: Antitumor activity against human MDA-MB-231 cells xenografted in nude mouse assessed as tumor growth inhibition at 20 mg/kg, po administered once daily for 9 to 18 days relative to control. Particulars: time 9-18 day, read-out: TGI. The class given is functional. In general terms: In xenograft studies the graft and the host belong to different species.
The subject of another test is NCI-H2170. Put plainly: Inhibition of anchorage independent cell growth in human NCI-H2170 cells incubated for 6 days by Alamar blue reagent based fluorescence plate reader analysis. The class given is functional. Particulars: NCI-H2170, 144 h.
Test [3] has as its target T1, Serine/threonine-protein kinase D1 (Homo sapiens, UniProt Q15139).
T1 sequence (Q15139 whole entry): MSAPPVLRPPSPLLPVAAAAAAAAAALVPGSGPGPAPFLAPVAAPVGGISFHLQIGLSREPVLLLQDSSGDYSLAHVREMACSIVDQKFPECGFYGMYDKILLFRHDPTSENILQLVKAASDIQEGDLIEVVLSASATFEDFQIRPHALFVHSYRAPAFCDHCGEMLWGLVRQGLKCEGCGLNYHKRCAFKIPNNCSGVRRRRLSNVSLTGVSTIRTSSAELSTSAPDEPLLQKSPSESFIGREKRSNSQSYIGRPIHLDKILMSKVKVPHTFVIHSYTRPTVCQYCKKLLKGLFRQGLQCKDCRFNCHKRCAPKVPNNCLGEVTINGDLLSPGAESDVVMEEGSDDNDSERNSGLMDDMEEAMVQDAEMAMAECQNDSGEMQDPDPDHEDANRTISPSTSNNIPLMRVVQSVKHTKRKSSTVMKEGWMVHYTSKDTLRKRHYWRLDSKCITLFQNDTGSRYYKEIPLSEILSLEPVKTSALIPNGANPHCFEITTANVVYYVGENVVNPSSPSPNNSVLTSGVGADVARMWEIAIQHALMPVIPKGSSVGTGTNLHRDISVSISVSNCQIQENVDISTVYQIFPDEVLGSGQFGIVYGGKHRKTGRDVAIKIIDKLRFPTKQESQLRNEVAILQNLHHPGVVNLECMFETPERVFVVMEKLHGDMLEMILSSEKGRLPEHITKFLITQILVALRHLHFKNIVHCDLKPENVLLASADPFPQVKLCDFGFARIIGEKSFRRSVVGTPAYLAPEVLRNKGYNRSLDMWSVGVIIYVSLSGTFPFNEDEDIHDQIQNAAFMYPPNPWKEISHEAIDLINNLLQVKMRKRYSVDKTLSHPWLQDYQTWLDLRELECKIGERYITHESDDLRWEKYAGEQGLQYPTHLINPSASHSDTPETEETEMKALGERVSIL
Put plainly: Inhibition of human PKCmu assessed as inhibition constant in presence of ATP.

Test [4] concerns the target Protein kinase C theta type (Homo sapiens, UniProt Q04759). Briefly: Inhibition of human PKCtheta assessed as inhibition constant in presence of ATP.
In the next test the test system is PANC-08-13. Briefly: Antiproliferative activity against human PANC-08-13 cells assessed as inhibition of cell proliferation incubated for 3 days by CellTiter-Glo Luminescent Cell Viability Assay. The format is functional, cell-based. Particulars: PANC-08-13, 72 h. In short, it runs like this: (§2)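 Cells of each line were plated in 384-well plates on day 1 and exposed to compound from day 2 for 3 days. On day 5 all medium was aspirated. Viable cell number was read by CellTiter-Glo luminescence, which quantifies cellular ATP.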

A further test relates to NCI-H520. Briefly: Antiproliferative activity against human NCI-H520 cells assessed as inhibition of cell proliferation incubated for 3 days by CellTiter-Glo Luminescent Cell Viability Assay. The note with it: NCI-H520, 72 h. The class given is functional, cell-based. The essentials:
as §2

For another test, the system named is HCC827. Put plainly: Antiproliferative activity against human HCC827 cells assessed as inhibition of cell proliferation incubated for 3 days by CellTiter-Glo Luminescent Cell Viability Assay. The class given is functional, cell-based. Particulars: HCC827, 72 h. In short, it runs like this: as §1
The next test relates to Hs 766. Put plainly: Antiproliferative activity against human Hs766T cells assessed as inhibition of cell proliferation incubated for 3 days by CellTiter-Glo Luminescent Cell Viability Assay. The class given is functional, cell-based. Particulars: Hs 766, 72 h. The essentials:
as §1

The test system of a further test is NCI-H1838. Briefly: Inhibition of anchorage independent cell growth in human NCI-H1838 cells incubated for 6 days by Alamar blue reagent based fluorescence plate reader analysis. The format is functional. The note with it: NCI-H1838, 144 h.
In the next test the test system is BT-20. Put plainly: Antiproliferative activity against human BT-20 cells assessed as inhibition of cell proliferation incubated for 3 days by CellTiter-Glo Luminescent Cell Viability Assay. The class given is functional, cell-based. Particulars: BT-20, 72 h. The essentials: as §1
For the next test, the system named is NCI-H226. Put plainly: Antiproliferative activity against human NCI-H226 cells assessed as inhibition of cell proliferation incubated for 3 days by CellTiter-Glo Luminescent Cell Viability Assay. The format is functional, cell-based. Particulars: NCI-H226, 72 h. In short, it runs like this: as §2
The test system of a further test is DLD-1. Briefly: Antitumor activity against PAK4 -/+ human DLD-1 cells xenografted in nude mouse assessed as tumor growth inhibition at 10 mg/kg, po administered once daily for 9 to 18 days relative to control. The format is functional. Particulars: time 9-18 day, read-out: TGI. In short, it runs like this: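 Tumor cells were implanted s.c. into the right flank of female nu/nu nude mice aged 6–8 weeks. Animals were randomized into treatment groups once tumors were established (example: day 8 postimplant, about 170 mm3, animals >22 g). Compound in 0.5% methylcellulose was given by oral gavage. Tumors were measured with calipers two to three times per week.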

Test [5] relates to HCT-116. Briefly: Antitumor activity against human HCT-116 cells xenografted in nude mouse assessed as tumor growth inhibition at 15 mg/kg, po administered twice daily for 9 to 18 days relative to control. The format is functional. Particulars: time 9-18 day, read-out: TGI.
The subject of the next test is NCI-H647. Put plainly: Antiproliferative activity against human NCI-H647 cells assessed as inhibition of cell proliferation incubated for 3 days by CellTiter-Glo Luminescent Cell Viability Assay. The format is functional, cell-based. Particulars: NCI-H647, 72 h. The essentials: as §2
For another test, the system named is Hs-578T. Briefly: Antiproliferative activity against human Hs-578T cells assessed as inhibition of cell proliferation incubated for 3 days by CellTiter-Glo Luminescent Cell Viability Assay. The class given is functional, cell-based. The note with it: 72 h. The essentials:
as §1

In test [6] the target is Serine/threonine-protein kinase Chk2 (Homo sapiens, UniProt O96017). Put plainly: Inhibition of human CHK2 assessed as inhibition constant in presence of ATP.
Chain of Serine/threonine-protein kinase Chk2 (O96017 whole entry): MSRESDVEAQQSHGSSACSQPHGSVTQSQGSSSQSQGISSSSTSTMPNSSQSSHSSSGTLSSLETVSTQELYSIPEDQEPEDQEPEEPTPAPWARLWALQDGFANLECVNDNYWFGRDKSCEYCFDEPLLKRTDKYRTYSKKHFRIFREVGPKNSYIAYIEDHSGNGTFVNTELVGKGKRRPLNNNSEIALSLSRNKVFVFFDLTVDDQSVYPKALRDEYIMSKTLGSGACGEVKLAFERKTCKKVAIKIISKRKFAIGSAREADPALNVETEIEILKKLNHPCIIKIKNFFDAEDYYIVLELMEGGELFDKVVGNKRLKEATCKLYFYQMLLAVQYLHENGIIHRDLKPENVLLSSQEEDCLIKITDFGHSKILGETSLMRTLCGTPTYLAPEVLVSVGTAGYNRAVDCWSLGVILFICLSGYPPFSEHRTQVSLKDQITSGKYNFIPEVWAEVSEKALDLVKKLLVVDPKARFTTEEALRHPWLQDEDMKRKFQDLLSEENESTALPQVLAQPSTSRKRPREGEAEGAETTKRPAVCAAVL

The results in this text go back to ChEMBL document CHEMBL5678802, “Small-molecule p21-activated kinase inhibitor PF-3758309 is a potent inhibitor of oncogenic signaling and tumor growth” (Proc Natl Acad Sci U S A, 2010).

In general, IC50 refers to the concentration that inhibits the measured activity by half. A word on the Ki: it is a measure of affinity in units of concentration, obtained from inhibition or displacement.

Activity calls are given as the source filed them. The rule behind the calls is not given here.

Chain of Protein kinase C theta type (Q04759 whole entry): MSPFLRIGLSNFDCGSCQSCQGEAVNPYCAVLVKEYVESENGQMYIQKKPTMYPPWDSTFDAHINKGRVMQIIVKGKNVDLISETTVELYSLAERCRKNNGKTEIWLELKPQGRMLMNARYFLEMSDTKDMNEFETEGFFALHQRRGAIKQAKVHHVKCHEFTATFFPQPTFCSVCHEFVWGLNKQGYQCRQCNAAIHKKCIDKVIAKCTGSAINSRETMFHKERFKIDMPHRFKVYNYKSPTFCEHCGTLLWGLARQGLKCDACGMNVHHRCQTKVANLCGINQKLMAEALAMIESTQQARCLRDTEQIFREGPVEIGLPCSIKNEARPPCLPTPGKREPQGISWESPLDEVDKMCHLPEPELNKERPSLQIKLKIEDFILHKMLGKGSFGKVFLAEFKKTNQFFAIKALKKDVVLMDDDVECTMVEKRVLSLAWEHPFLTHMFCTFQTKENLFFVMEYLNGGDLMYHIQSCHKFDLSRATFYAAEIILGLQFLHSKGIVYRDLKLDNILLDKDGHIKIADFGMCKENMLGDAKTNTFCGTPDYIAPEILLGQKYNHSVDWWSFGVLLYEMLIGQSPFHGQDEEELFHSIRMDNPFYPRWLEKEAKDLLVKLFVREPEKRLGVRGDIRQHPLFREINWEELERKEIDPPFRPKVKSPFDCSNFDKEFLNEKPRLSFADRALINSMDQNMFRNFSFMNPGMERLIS

With `Cc1nc(Nc2n[nH]c3c2CN(C(=O)N[C@H](CN(C)C)c2ccccc2)C3(C)C)c2sccc2n1` [PF-03758309], the IC50 in test [1] is 0.83 nM; in the test on MDA-MB-157 it was 145 nM; with MCF10, 0.21 nM; in the test on A549, 27.4 nM; in the test with NCI-H2170 it was 6.04 nM; with PANC-08-13 it was 12 nM. Besides, the IC50 turned out to be 5.6 nM in the test with NCI-H520; 9.2 nM with HCC827; 416 nM with Hs 766; 9.59 nM in the test with NCI-H1838; 81.7 nM in the test with BT-20; 9.3 nM with NCI-H226. In addition, the half-inhibitory concentration (IC50) with NCI-H647 came to 36 nM; in the test with Hs-578T, 0.37 nM. In addition, the result in the test with HCT-116 [2] was Active. In addition, the inhibition in vivo at 20 mg/kg in the test on MDA-MB-231 came to 89%. Also, the Ki in test [3] is 21 nM; in [4], 10 nM; in test [6], 3 nM. Further, the inhibition in vivo at 10 mg/kg in the test on DLD-1 came to 0%. The inhibition in vivo at 15 mg/kg in the test on HCT-116 [5] worked out at 79%.
